Experimental data from ChEMBL document CHEMBL5247575 (J Med Chem, 2018).
Converted amounts (≈) assume the structure as drawn.

Tests used:
Escherichia coli [1] = experiment: Synergistic antibacterial activity against Escherichia coli DH10B transfected with pBC SK (-) PDC-3 assessed as cefepime MIC at 8 ug/ml by broth microdilution method; format: functional; conditions: dose 8 µg/ml
In short: (§1)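 Broth microdilution per CLSI guidelines, using custom frozen panels. […] Each partner drug was also tested alone. MICs were run in triplicate and the modal value is reported.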

Bacteria [2] = experiment: Inhibition of bacteria ADC-7 assessed as half life using nitrocefin as substrate
Klebsiella pneumoniae [3] = experiment: Synergistic antibacterial activity against Klebsiella pneumoniae jefferson 1773 producing OXA-181 assessed as cefepime MIC at 8 ug/ml by broth microdilution method; format: functional; conditions: dose 8 µg/ml
Klebsiella pneumoniae [4] = experiment: Antibacterial activity against Klebsiella pneumoniae jefferson 1775 producing OXA-48 by broth microdilution method; format: functional
Klebsiella pneumoniae [5] = experiment: Synergistic antibacterial activity against Klebsiella pneumoniae 935/1884 producing KPC-3 assessed as meropenem MIC at 4 ug/ml by broth microdilution method; format: functional; conditions: dose 4 µg/ml
Klebsiella pneumoniae [6] = experiment: Synergistic antibacterial activity against Klebsiella pneumoniae 1354/2241 producing KPC-3 assessed as meropenem MIC at 4 ug/ml by broth microdilution method; format: functional; conditions: dose 4 µg/ml; in short: as §1
Acinetobacter baumannii [7] = experiment: Synergistic antibacterial activity against Acinetobacter baumannii PR319 producing OXA-23/24/40 assessed as meropenem MIC at 8 ug/ml by broth microdilution method; format: functional; conditions: dose 8 µg/ml
Escherichia coli [8] = experiment: Synergistic antibacterial activity against Escherichia coli DH10B transfected with pBR322-catI-KPC-2 assessed as cefepime MIC at 8 ug/ml by broth microdilution method; format: functional; conditions: dose 8 µg/ml; in short: as §1
Klebsiella pneumoniae [9] = experiment: Synergistic antibacterial activity against Klebsiella pneumoniae 1398/2291 producing KPC-3 assessed as meropenem MIC at 8 ug/ml by broth microdilution method; format: functional; conditions: dose 8 µg/ml; in short: as §1
Acinetobacter baumannii [10] = experiment: Synergistic antibacterial activity against ADC deleted Acinetobacter baumannii transfected with pWH1266 OXA-23 assessed as cefepime MIC at 8 ug/ml by broth microdilution method; format: functional; conditions: dose 8 µg/ml
Pseudomonas aeruginosa [11] = experiment: Synergistic antibacterial activity against Pseudomonas aeruginosa 776 assessed as meropenem MIC at 8 ug/ml by broth microdilution method; format: functional; conditions: dose 8 µg/ml
Acinetobacter baumannii [12] = experiment: Synergistic antibacterial activity against Acinetobacter baumannii PR381 producing OXA-24/40 assessed as meropenem MIC at 8 ug/ml by broth microdilution method; format: functional; conditions: dose 8 µg/ml
Klebsiella pneumoniae [13] = experiment: Synergistic antibacterial activity against Klebsiella pneumoniae 977/1916 producing KPC-3 assessed as meropenem MIC at 4 ug/ml by broth microdilution method; format: functional; conditions: dose 4 µg/ml
Klebsiella pneumoniae [14] = experiment: Synergistic antibacterial activity against Klebsiella pneumoniae 660/1568 producing KPC-3 assessed as meropenem MIC at 8 ug/ml by broth microdilution method; format: functional; conditions: dose 8 µg/ml; in short: as §1
Bacteria [15] = experiment: Inhibition of bacteria ADC-7 assessed as Koff rate using nitrocefin as substrate incubated for 30 mins
Escherichia coli [16] = experiment: Synergistic antibacterial activity against Escherichia coli DH10B transfected with pBR322-catI-KPC-2 assessed as meropenem MIC at 4 ug/ml by broth microdilution method; format: functional; conditions: dose 4 µg/ml; in short: as §1
Escherichia coli [17] = experiment: Synergistic antibacterial activity against Escherichia coli DH10B assessed as meropenem MIC at 8 ug/ml by broth microdilution method; format: functional; conditions: dose 8 µg/ml
Klebsiella pneumoniae [18] = experiment: Synergistic antibacterial activity against Klebsiella pneumoniae 1108/1989 producing KPC-3 assessed as cefepime MIC at 4 ug/ml by broth microdilution method; format: functional; conditions: dose 4 µg/ml; in short: as §1
Acinetobacter baumannii [19] = experiment: Synergistic antibacterial activity against ADC deleted Acinetobacter baumannii assessed as meropenem MIC at 4 ug/ml by broth microdilution method; format: functional; conditions: dose 4 µg/ml
Klebsiella pneumoniae [20] = experiment: Synergistic antibacterial activity against Klebsiella pneumoniae 901/1860 producing KPC-3 assessed as cefepime MIC at 8 ug/ml by broth microdilution method; format: functional; conditions: dose 8 µg/ml
Acinetobacter baumannii [21] = experiment: Antibacterial activity against ADC deleted Acinetobacter baumannii by broth microdilution method; format: functional
Klebsiella pneumoniae [22] = experiment: Synergistic antibacterial activity against Klebsiella pneumoniae 935/1884 producing KPC-3 assessed as cefepime MIC at 8 ug/ml by broth microdilution method; format: functional; conditions: dose 8 µg/ml
Klebsiella pneumoniae [23] = experiment: Synergistic antibacterial activity against Klebsiella pneumoniae 776/1742 producing KPC-2 assessed as cefepime MIC at 4 ug/ml by broth microdilution method; format: functional; conditions: dose 4 µg/ml
Klebsiella pneumoniae [24] = experiment: Synergistic antibacterial activity against Klebsiella pneumoniae 935/1884 producing KPC-3 assessed as cefepime MIC at 4 ug/ml by broth microdilution method; format: functional; conditions: dose 4 µg/ml
Klebsiella pneumoniae [25] = experiment: Synergistic antibacterial activity against Klebsiella pneumoniae 660/1568 producing KPC-3 assessed as cefepime MIC at 8 ug/ml by broth microdilution method; format: functional; conditions: dose 8 µg/ml; in short: as §1
Klebsiella pneumoniae [26] = experiment: Synergistic antibacterial activity against Klebsiella pneumoniae 1398/2291 producing KPC-3 assessed as cefepime MIC at 8 ug/ml by broth microdilution method; format: functional; conditions: dose 8 µg/ml; in short: as §1
Acinetobacter baumannii [27] = experiment: Synergistic antibacterial activity against Acinetobacter baumannii PR319 producing OXA-23/24/40 assessed as meropenem MIC at 4 ug/ml by broth microdilution method; format: functional; conditions: dose 4 µg/ml
Acinetobacter baumannii [28] = experiment: Synergistic antibacterial activity against Acinetobacter baumannii PR381 producing OXA-24/40 assessed as meropenem MIC at 4 ug/ml by broth microdilution method; format: functional; conditions: dose 4 µg/ml
Klebsiella pneumoniae [29] = experiment: Synergistic antibacterial activity against Klebsiella pneumoniae 977/1916 producing KPC-3 assessed as cefepime MIC at 4 ug/ml by broth microdilution method; format: functional; conditions: dose 4 µg/ml
Acinetobacter baumannii [30] = experiment: Synergistic antibacterial activity against ADC deleted Acinetobacter baumannii assessed as meropenem MIC at 8 ug/ml by broth microdilution method; format: functional; conditions: dose 8 µg/ml
Escherichia coli [31] = experiment: Synergistic antibacterial activity against Escherichia coli DH10B assessed as cefepime MIC at 8 ug/ml by broth microdilution method; format: functional; conditions: dose 8 µg/ml
Acinetobacter baumannii [32] = experiment: Synergistic antibacterial activity against Acinetobacter baumannii PR448 producing OXA-23 assessed as cefepime MIC at 4 ug/ml by broth microdilution method; format: functional; conditions: dose 4 µg/ml
Klebsiella pneumoniae [33] = experiment: Synergistic antibacterial activity against Klebsiella pneumoniae 776/1742 producing KPC-2 assessed as meropenem MIC at 4 ug/ml by broth microdilution method; format: functional; conditions: dose 4 µg/ml
Klebsiella pneumoniae [34] = experiment: Synergistic antibacterial activity against Klebsiella pneumoniae jefferson 1773 producing OXA-181 assessed as cefepime MIC at 4 ug/ml by broth microdilution method; format: functional; conditions: dose 4 µg/ml
Klebsiella pneumoniae [35] = experiment: Synergistic antibacterial activity against Klebsiella pneumoniae CAV 1543 producing OXA-48 assessed as cefepime MIC at 4 ug/ml by broth microdilution method; format: functional; conditions: dose 4 µg/ml
Escherichia coli [36] = experiment: Synergistic antibacterial activity against Escherichia coli DH10B assessed as cefepime MIC at 4 ug/ml by broth microdilution method; format: functional; conditions: dose 4 µg/ml
Klebsiella pneumoniae [37] = experiment: Synergistic antibacterial activity against Klebsiella pneumoniae CAV 1636 producing OXA-181 assessed as cefepime MIC at 8 ug/ml by broth microdilution method; format: functional; conditions: dose 8 µg/ml
Pseudomonas aeruginosa [38] = experiment: Synergistic antibacterial activity against Pseudomonas aeruginosa CL232 assessed as meropenem MIC at 4 ug/ml by broth microdilution method; format: functional; conditions: dose 4 µg/ml

**Q.** How did the MIC (Escherichia coli [1]) turn out when `O=C(NNC(=O)[C@@H]1CC[C@@H]2CN1C(=O)N2OS(=O)(=O)O)[C@@H]1CCNC1` was run?
**A.** The MIC was no more than 0.12 µg/mL.

**Q.** What about the T1/2 (Bacteria [2]) of the same compound?
**A.** Its T1/2 is 13 min.

**Q.** What about the MIC (Klebsiella pneumoniae [3]) of the same compound?
**A.** Its MIC is no more than 0.12 µg/mL.

**Q.** And the MIC (Klebsiella pneumoniae [4])?
**A.** Its MIC is greater than 16 µg/mL.

**Q.** What about the MIC (Klebsiella pneumoniae [5]) of the same compound?
**A.** Its MIC is no more than 0.12 µg/mL.

**Q.** What about the MIC (Klebsiella pneumoniae [6]) of the same compound?
**A.** Its MIC is no more than 0.12 µg/mL.

**Q.** What about the MIC (Acinetobacter baumannii [7]) of the same compound?
**A.** The MIC was greater than 16 µg/mL.

**Q.** What about the MIC (Escherichia coli [8]) of the same compound?
**A.** The MIC was no more than 0.12 µg/mL.

**Q.** And the MIC (Klebsiella pneumoniae [9])?
**A.** The MIC was no more than 0.12 µg/mL.

**Q.** And the MIC (Acinetobacter baumannii [10])?
**A.** The MIC was 16 µg/mL.

**Q.** And the MIC (Pseudomonas aeruginosa [11])?
**A.** Its MIC is 16 µg/mL.

**Q.** And the MIC (Acinetobacter baumannii [12])?
**A.** The MIC was greater than 16 µg/mL.

**Q.** And the MIC (Klebsiella pneumoniae [13])?
**A.** Its MIC is no more than 0.12 µg/mL.

**Q.** What about the MIC (Klebsiella pneumoniae [14]) of the same compound?
**A.** The MIC was no more than 0.12 µg/mL.

**Q.** What about the K (Bacteria [15]) of the same compound?
**A.** The K was 9 10^-4/s.

**Q.** And the MIC (Escherichia coli [16])?
**A.** The MIC was no more than 0.12 µg/mL.

**Q.** And the MIC (Escherichia coli [17])?
**A.** The MIC was no more than 0.12 µg/mL.

**Q.** What about the MIC (Klebsiella pneumoniae [18]) of the same compound?
**A.** The MIC was no more than 0.12 µg/mL.

**Q.** And the MIC (Acinetobacter baumannii [19])?
**A.** Its MIC is greater than 16 µg/mL.

**Q.** What about the MIC (Klebsiella pneumoniae [20]) of the same compound?
**A.** The MIC was no more than 0.12 µg/mL.

**Q.** What about the MIC (Acinetobacter baumannii [21]) of the same compound?
**A.** The MIC was 16 µg/mL (≈ 42.4 µM).

**Q.** What about the MIC (Klebsiella pneumoniae [22]) of the same compound?
**A.** The MIC was no more than 0.12 µg/mL.

**Q.** What about the MIC (Klebsiella pneumoniae [23]) of the same compound?
**A.** Its MIC is no more than 0.12 µg/mL.

**Q.** And the MIC (Klebsiella pneumoniae [24])?
**A.** Its MIC is no more than 0.12 µg/mL.

**Q.** What about the MIC (Klebsiella pneumoniae [25]) of the same compound?
**A.** The MIC was no more than 0.12 µg/mL.

**Q.** And the MIC (Klebsiella pneumoniae [26])?
**A.** Its MIC is no more than 0.12 µg/mL.

**Q.** And the MIC (Acinetobacter baumannii [27])?
**A.** Its MIC is greater than 16 µg/mL.

**Q.** And the MIC (Acinetobacter baumannii [28])?
**A.** The MIC was greater than 16 µg/mL.

**Q.** And the MIC (Klebsiella pneumoniae [29])?
**A.** The MIC was no more than 0.12 µg/mL.

**Q.** And the MIC (Acinetobacter baumannii [30])?
**A.** The MIC was no more than 0.12 µg/mL.

**Q.** What about the MIC (Escherichia coli [31]) of the same compound?
**A.** Its MIC is no more than 0.12 µg/mL.

**Q.** What about the MIC (Acinetobacter baumannii [32]) of the same compound?
**A.** Its MIC is 4 µg/mL.

**Q.** And the MIC (Klebsiella pneumoniae [33])?
**A.** Its MIC is no more than 0.12 µg/mL.

**Q.** What about the MIC (Klebsiella pneumoniae [34]) of the same compound?
**A.** Its MIC is no more than 0.12 µg/mL.

**Q.** What about the MIC (Klebsiella pneumoniae [35]) of the same compound?
**A.** Its MIC is no more than 0.12 µg/mL.

**Q.** And the MIC (Escherichia coli [36])?
**A.** Its MIC is no more than 0.12 µg/mL.

**Q.** And the MIC (Klebsiella pneumoniae [37])?
**A.** Its MIC is no more than 0.12 µg/mL.

**Q.** And the MIC (Pseudomonas aeruginosa [38])?
**A.** The MIC was greater than 16 µg/mL.
